Experimental findings from ChEMBL document CHEMBL3098014 (Bioorg Med Chem, 2014) are described below.

One test concerns the target Transporter (Rattus norvegicus, UniProt Q63380). The experiment in a line: Displacement of [3H]-dopamine from rat cerebral cortex NET after 7 mins. The format is tissue-based.
The target of test [1] is Sodium-dependent serotonin transporter (Rattus norvegicus, UniProt P31652). The experiment in a line: Displacement of [3H]5-HT from rat cerebral cortex SERT after 10 mins. The format is tissue-based. Put shortly: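 Rat cerebral cortex tissue. Inhibition of [3H]5-HT (27.9 Ci/mmol) uptake, accumulation measured over 10 min. Drug stocks included an added 0.01% (w/v) BSA. Five or more triplicate concentrations bracketing the IC50, converted to Ki by Cheng-Prusoff. Mean ± SEM from three to eight independent experiments.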
Sequence of Sodium-dependent serotonin transporter (P31652 whole entry): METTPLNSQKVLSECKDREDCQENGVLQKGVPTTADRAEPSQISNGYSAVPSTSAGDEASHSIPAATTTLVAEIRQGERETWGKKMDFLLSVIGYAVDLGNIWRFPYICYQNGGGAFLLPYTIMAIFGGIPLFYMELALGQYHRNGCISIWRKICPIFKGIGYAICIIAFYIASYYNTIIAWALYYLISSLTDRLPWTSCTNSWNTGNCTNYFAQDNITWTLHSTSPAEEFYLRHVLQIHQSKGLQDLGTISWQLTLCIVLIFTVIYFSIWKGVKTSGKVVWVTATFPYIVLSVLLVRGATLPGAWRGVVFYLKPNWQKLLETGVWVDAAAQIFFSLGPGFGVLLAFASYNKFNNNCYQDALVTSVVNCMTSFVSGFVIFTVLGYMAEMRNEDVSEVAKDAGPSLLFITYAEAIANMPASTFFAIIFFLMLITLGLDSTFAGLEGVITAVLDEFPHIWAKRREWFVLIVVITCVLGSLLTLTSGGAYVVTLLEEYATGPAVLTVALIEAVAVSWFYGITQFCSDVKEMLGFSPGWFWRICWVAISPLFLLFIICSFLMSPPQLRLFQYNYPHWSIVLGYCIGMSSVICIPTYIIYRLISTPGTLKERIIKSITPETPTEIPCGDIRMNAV

The target in test [2] is Sodium-dependent dopamine transporter (Rattus norvegicus, UniProt P23977). The experiment in a line: Displacement of [3H]-dopamine from rat striatum DAT after 5 mins. Put shortly: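 Uptake inhibition in rat striatal tissue: [3H]dopamine (45.0 Ci/mmol) accumulation measured over 5 min. Drug stocks contained an extra 0.01% (w/v) BSA. At least five concentrations, each in triplicate, spaced evenly around the IC50. IC50 converted to Ki via Cheng-Prusoff. Average ± SEM of three to eight independent experiments.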
Sequence of Sodium-dependent dopamine transporter (P23977 whole entry): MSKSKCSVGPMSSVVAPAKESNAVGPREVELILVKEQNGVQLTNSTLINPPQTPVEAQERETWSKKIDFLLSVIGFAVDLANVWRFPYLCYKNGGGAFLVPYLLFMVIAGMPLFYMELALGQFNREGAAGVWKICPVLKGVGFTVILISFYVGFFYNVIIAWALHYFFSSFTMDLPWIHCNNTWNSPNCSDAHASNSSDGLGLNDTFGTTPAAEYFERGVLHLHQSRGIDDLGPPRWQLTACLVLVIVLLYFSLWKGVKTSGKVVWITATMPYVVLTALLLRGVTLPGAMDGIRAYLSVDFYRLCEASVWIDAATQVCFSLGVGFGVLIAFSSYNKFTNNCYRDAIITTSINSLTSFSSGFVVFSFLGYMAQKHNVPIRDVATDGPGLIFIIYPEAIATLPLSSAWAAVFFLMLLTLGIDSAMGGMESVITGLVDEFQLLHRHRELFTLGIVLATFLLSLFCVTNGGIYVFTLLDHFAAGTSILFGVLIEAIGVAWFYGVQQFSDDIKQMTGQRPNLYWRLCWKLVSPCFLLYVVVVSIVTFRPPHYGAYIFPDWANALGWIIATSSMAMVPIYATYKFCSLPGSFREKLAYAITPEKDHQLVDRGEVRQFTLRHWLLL
Background: Loss of bound radioactivity is the signal in a displacement assay; it reports binding, not function.

pKi: −log10 of the molar value.

Sequence of Transporter (Q63380 whole entry): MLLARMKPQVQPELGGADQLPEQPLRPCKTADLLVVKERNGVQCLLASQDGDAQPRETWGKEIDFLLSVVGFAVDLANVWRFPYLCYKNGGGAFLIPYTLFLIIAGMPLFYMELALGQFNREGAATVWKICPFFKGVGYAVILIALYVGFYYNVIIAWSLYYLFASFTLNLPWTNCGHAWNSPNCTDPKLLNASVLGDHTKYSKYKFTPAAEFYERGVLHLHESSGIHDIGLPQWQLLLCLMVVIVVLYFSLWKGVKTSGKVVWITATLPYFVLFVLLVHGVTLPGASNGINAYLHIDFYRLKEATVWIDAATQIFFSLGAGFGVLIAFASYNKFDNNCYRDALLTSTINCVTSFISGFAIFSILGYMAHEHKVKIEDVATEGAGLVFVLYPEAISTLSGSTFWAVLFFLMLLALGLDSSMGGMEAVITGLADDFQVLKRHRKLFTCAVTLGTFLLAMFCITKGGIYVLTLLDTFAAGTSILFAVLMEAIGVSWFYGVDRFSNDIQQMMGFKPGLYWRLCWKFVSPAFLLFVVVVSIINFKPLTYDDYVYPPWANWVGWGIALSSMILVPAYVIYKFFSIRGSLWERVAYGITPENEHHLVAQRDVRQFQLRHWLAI

As for `Nc1ccc(CN[C@H]2CC[C@@H](C(c3ccccc3)c3ccccc3)OC2)cc1`, on Transporter, the pKi was 7.90.
Regarding `Oc1ccc(CN[C@H]2CC[C@@H](Cc3ccccc3)OC2)cc1`, the pKi was 5.60 in test [1] and 6.62 at Transporter.
As to `c1ccc(CCN[C@H]2CO[C@H](C(c3ccccc3)c3ccccc3)C2)cc1`, the figures for the pKi (in test [1]; in test [2]; on Transporter) were 6.07, 6.34 and 6.13, respectively.
The like results for `Oc1ccc(CN[C@H]2CC[C@@H](CC(c3ccccc3)c3ccccc3)OC2)cc1` were, in that order, 6.46, 6.61 and 6.74.
The like results for `c1ccc(CCN[C@@H]2CO[C@H](C(c3ccccc3)c3ccccc3)C2)cc1` were, in that order, 5.69, 6.19 and 6.37.
The like results for `Oc1ccc(CN[C@@H]2CO[C@H](C(c3ccccc3)c3ccccc3)C2)cc1` were, in that order, 5.94, 6.03 and 5.82.
In the case of `Oc1ccc(CN[C@H]2CC[C@@H](CCC(c3ccccc3)c3ccccc3)OC2)cc1`, the pKi in test [1] is 6.33; in test [2], 7.34; on Transporter, 7.42.
The like results for `Oc1ccc(CN[C@@H]2CO[C@H](C(c3ccc(F)cc3)c3ccc(F)cc3)C[C@H]2O)cc1` were, in that order, 7.23, 7.42 and 8.38.
For `Fc1ccc(CCN[C@@H]2CO[C@H](C(c3ccccc3)c3ccccc3)C2)cc1` the same measures were 5.87, 6.23 and 6.71.
Regarding `Nc1ccc(CN[C@H]2CC[C@@H](C(c3ccc(F)cc3)c3ccc(F)cc3)OC2)cc1`, the pKi in test [1] was 7.16; in test [2] it was 7.49; at Transporter, 8.08.
The like results for `Oc1ccc(CN[C@H]2CO[C@H](C(c3ccccc3)c3ccccc3)C2)cc1` were, in that order, 6.39, 5.43 and 6.01.
The like results for `COc1ccc(CCN[C@@H]2CO[C@H](C(c3ccccc3)c3ccccc3)C2)cc1` were, in that order, 6.45, 6.58 and 6.70.
The like results for `Oc1ccc(CCN[C@@H]2CO[C@H](C(c3ccccc3)c3ccccc3)C2)cc1` were, in that order, 6.82, 6.59 and 6.78.
For the compound `Fc1ccc(C(c2ccc(F)cc2)[C@@H]2CC[C@H](NCc3ccc4c(c3)CCO4)CO2)cc1`, the pKi in test [1] was 8.52; in test [2], 7.95; at Transporter it was 8.21.

What is called pKi is −log10 of the Ki, conventionally taken in molar units. A high value points to a low Ki.
